Test results: ChEMBL document CHEMBL4823328, “Structure-Guided Design of d-Galactal Derivatives with High Affinity and Selectivity for the Galectin-8 N-Terminal Domain” (ACS Med Chem Lett, 2021)
The source made the active and inactive calls. The calls are words filed in the database; no cut-off is given here.

What was measured:
[1] = target: T1, Galectin-7 (Homo sapiens, UniProt P47929); experiment: Binding affinity to human galectin-7 assessed as dissociation constant measured up to 1500 uM by competitive fluorescence polarization assay; settings: dose microM <=1500
[2] = species on record: Homo sapiens; experiment: Selectivity for human galectin-8N over human galectin-9 N terminal domain
[3] = target: T2, Galectin-4 (Homo sapiens) (UniProt P56470); experiment: Binding affinity to human galectin-4 N terminal domain assessed as dissociation constant measured up to 1500 uM by competitive fluorescence polarization assay; settings: dose microM <=1500
T2 sequence (whole entry): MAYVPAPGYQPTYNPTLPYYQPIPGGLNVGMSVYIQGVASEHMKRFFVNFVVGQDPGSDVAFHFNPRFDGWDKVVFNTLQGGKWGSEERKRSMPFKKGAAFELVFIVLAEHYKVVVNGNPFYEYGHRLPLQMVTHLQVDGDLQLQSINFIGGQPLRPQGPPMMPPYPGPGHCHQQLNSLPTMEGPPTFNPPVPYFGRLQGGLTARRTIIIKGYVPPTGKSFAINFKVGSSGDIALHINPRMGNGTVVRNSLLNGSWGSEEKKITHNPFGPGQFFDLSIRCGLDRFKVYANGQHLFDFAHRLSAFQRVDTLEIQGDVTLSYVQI

[4] = species on record: Homo sapiens; experiment: Selectivity for human galectin-8N over human galectin-4 N terminal domain
[5] = species on record: Homo sapiens; experiment: Selectivity for human galectin-8N over human galectin-9 C terminal domain
[6] = species on record: Homo sapiens; experiment: Selectivity for human galectin-8N over human galectin-8 C terminal domain
[7] = species on record: Homo sapiens; experiment: Selectivity for human galectin-8N over human galectin-4 C terminal domain
[8] = species on record: Homo sapiens; experiment: Selectivity for human galectin-8N over human galectin-1
[9] = target: T3, Galectin-9 (Homo sapiens, UniProt O00182); experiment: Binding affinity to human galectin-9 C terminal domain assessed as dissociation constant measured up to 1500 uM by competitive fluorescence polarization assay; settings: dose microM <=1500
[10] = species on record: Homo sapiens; experiment: Selectivity for human galectin-8N over human galectin-3
[11] = species on record: Homo sapiens; experiment: Selectivity for human galectin-8N over human galectin-2
[12] = target: T4, Galectin-8 (Homo sapiens) (UniProt O00214); experiment: Antagonist activity at galactin-8 in human MDA-MB-231 cells assessed as reduction in IL-8 secretion at 100 uM measured after 24 hrs by flow cytometry relative to control; format: cell-based; set-up: scale not given: the % may be the effect or the level left
T4 sequence (whole entry): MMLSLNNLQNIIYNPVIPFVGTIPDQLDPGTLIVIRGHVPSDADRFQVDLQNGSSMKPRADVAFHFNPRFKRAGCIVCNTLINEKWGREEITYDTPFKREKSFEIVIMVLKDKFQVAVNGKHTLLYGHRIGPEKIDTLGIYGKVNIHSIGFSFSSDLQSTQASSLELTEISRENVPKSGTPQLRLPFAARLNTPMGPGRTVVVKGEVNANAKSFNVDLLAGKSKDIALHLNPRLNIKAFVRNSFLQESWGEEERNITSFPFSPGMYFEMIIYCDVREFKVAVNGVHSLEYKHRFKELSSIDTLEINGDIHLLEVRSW
How it was run: (§1)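 MDA-MB-231 cells, which express galectin-8 endogenously, were incubated with the compounds at 10 or 100 μM. Secreted IL-6 and IL-8 were quantified in pg/mL and compared with untreated cells. Values are means ± SEM from three independent experiments, with significance tested against untreated controls. Cell viability at the same concentrations was checked separately by MTS assay.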

[13] = system: MDA-MB-231; experiment: Cytotoxicity against human MDA-MB-231 cells assessed as cell viability at 1 to 100 uM measured after 24 hrs by MTS assay; format: functional, cell-based; settings: dose 1-100 µM
How it was run: (§2)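 MTS viability assay on human PBMCs and on the K562 and MDA-MB-231 cancer lines. The cancer lines were exposed to 1–100 μM compound, and PBMCs to concentrations up to 100 μM. Read-out was the MTS tetrazolium reduction signal.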

[14] = Cytotoxicity against human PBMC cells assessed as cell viability upto 100 uM measured after 24 hrs by MTS assay; format: cell-based; how it was run: as §2
[15] = system: K562; experiment: Cytotoxicity against human K562 cells assessed as cell viability at 1 to 100 uM measured after 24 hrs by MTS assay; format: functional, cell-based; settings: dose 1-100 µM; how it was run: as §2
[16] = target: T4, Galectin-8 (Homo sapiens); experiment: Antagonist activity at galactin-8 in human MDA-MB-231 cells assessed as reduction in IL-6 secretion at 100 uM measured after 24 hrs by flow cytometry relative to control; format: cell-based; set-up: scale not given: the % may be the effect or the level left; how it was run: as §1
[17] = target: T3, Galectin-9; experiment: Binding affinity to human galectin-9 N terminal domain assessed as dissociation constant measured up to 1500 uM by competitive fluorescence polarization assay; settings: dose microM <=1500
[18] = target: T5, Galectin-8 (Homo sapiens, UniProt O00214); experiment: Binding affinity to human galectin-8 C terminal domain assessed as dissociation constant by competitive fluorescence polarization assay
T5 sequence (O00214 whole entry): T4 sequence (whole entry)

[19] = target: Galectin-1 (Homo sapiens) (UniProt P09382); experiment: Binding affinity to human galectin-1 assessed as dissociation constant measured up to 1500 uM by competitive fluorescence polarization assay; settings: dose microM <=1500
[20] = target: T1, Galectin-7; experiment: Binding affinity to human galectin-7 assessed as dissociation constant by competitive fluorescence polarization assay
[21] = target: T6, Galectin-2 (Homo sapiens, UniProt P05162); experiment: Binding affinity to human galectin-2 assessed as dissociation constant by competitive fluorescence polarization assay
T6 sequence (P05162 whole entry): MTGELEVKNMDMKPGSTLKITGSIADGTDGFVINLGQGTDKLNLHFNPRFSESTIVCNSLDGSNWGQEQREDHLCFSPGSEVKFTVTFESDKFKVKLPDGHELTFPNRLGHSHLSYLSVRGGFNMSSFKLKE

[22] = target: T3, Galectin-9; experiment: Binding affinity to human galectin-9 C terminal domain assessed as dissociation constant by competitive fluorescence polarization assay
[23] = target: T7, Galectin-4 (Homo sapiens, UniProt P56470); experiment: Binding affinity to human galectin-4 N terminal domain assessed as dissociation constant by competitive fluorescence polarization assay
T7 sequence (P56470 whole entry): T2 sequence (whole entry)

[24] = target: T7, Galectin-4; experiment: Binding affinity to human galectin-4 C terminal domain assessed as dissociation constant by competitive fluorescence polarization assay
[25] = target: T3, Galectin-9; experiment: Binding affinity to human galectin-9 N terminal domain assessed as dissociation constant by competitive fluorescence polarization assay
[26] = target: T4, Galectin-8 (Homo sapiens); experiment: Antagonist activity at galactin-8 in human MDA-MB-231 cells assessed as reduction in IL-6 secretion at 10 uM measured after 24 hrs by flow cytometry relative to control; format: cell-based; set-up: scale not given: the % may be the effect or the level left; how it was run: as §1
[27] = target: T4, Galectin-8 (Homo sapiens); experiment: Binding affinity to human galectin-8 C terminal domain assessed as dissociation constant measured up to 1500 uM by competitive fluorescence polarization assay; settings: dose microM <=1500
[28] = target: T8, Galectin-2 (Homo sapiens) (UniProt P05162); experiment: Binding affinity to human galectin-2 assessed as dissociation constant measured up to 1500 uM by competitive fluorescence polarization assay; settings: dose microM <=1500
T8 sequence (whole entry): T6 sequence (P05162 whole entry)

T1 sequence (P47929 whole entry, the tested form may be a part): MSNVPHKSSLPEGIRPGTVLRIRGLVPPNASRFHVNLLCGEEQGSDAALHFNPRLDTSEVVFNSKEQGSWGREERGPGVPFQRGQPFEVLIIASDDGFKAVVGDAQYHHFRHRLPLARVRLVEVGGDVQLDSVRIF
Sequence of Galectin-1 (Homo sapiens) (P09382 whole entry): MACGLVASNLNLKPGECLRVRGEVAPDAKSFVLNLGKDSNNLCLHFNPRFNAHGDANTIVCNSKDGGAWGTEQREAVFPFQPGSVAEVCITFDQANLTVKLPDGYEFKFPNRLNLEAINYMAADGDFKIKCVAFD
T3 sequence (O00182 whole entry, the tested form may be a part): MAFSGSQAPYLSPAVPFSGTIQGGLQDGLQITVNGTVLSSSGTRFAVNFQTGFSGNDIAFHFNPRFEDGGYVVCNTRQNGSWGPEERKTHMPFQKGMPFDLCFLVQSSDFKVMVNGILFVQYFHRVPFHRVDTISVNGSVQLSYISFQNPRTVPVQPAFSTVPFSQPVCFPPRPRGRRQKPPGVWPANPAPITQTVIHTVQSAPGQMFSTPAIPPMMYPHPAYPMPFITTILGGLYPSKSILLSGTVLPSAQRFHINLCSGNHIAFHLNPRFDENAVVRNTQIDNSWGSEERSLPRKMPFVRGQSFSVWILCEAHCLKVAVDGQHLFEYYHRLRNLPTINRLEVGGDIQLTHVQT

Structure (SMILES)	Selectivity ratio [2]	Selectivity ratio [4]	Selectivity ratio [5]	Selectivity ratio [6]	Selectivity ratio [7]	Selectivity ratio [8]	Activity [9]	Selectivity ratio [10]	Selectivity ratio [11]	Activity [17]	Kd [20]	Kd [21]	other results
O=C(O)c1ccc2ccc(CO[C@@H]3C=CO[C@H](CO)[C@@H]3O)nc2c1	> 2	> 2	> 2	> 2	> 2	> 2	inactive	> 2	> 2	–	–	–	Activity [1]: inactive; Activity [3]: inactive
Cn1c(CO[C@@H]2C=CO[C@H](CO)[C@@H]2O)nc2ccc(C(=O)O)cc21	> 2	> 2	> 2	> 2	> 2	–	inactive	–	> 2	–	–	–	Activity [1]: inactive; Activity [12]: 55%; Activity [13]: inactive; Activity [14]: Non-Toxic; Activity [15]: inactive; Activity [16]: 65%
O=C(O)c1ccc2nc(CO[C@@H]3C=CO[C@H](CO)[C@@H]3O)[nH]c2c1	> 2	> 2	> 2	> 2	> 2	> 2	–	> 2	> 2	inactive	–	–	Activity [1]: inactive; Kd [18]: Not Active; Activity [13]: inactive; Activity [14]: Non-Toxic; Activity [15]: inactive; Activity [19]: inactive
COC(=O)c1ccc2nc(CO[C@@H]3C=CO[C@H](CO)[C@@H]3O)n(C)c2c1	> 2	> 2	–	> 2	> 2	> 2	–	> 2	–	inactive	Not Active	Not Active	Kd [22]: Not Active
CO[C@@H]1O[C@H](CO)[C@H](O)[C@H](O)[C@H]1O	–	–	–	–	–	–	–	–	–	–	Not Active	–	–
CCOC(=O)c1ccc2c(c1)nc(CO[C@@H]1C=CO[C@H](CO)[C@@H]1O)n2C	–	–	–	> 2	–	1.2	–	0.99	–	–	Not Active	Not Active	Kd [23]: Not Active; Kd [24]: Not Active; Kd [22]: Not Active; Kd [25]: Not Active
OC[C@H]1Oc2cc(Cc3ccc(F)cc3)cc3c2[C@@H](OC3)[C@H]1O	> 2	> 2	> 2	–	> 2	> 2	–	> 2	–	–	Not Active	Not Active	Kd ([24]; read-out: Kd): > 3 mM; Kd [18]: Not Active
OC[C@H]1OC=C[C@@H](O)[C@H]1O	> 2	1.8	> 2	> 2	> 2	1.2	–	> 2	–	inactive	Not Active	Not Active	–
Cn1c(CO[C@@H]2[C@@H](O)[C@@H](Sc3ccc(Cl)c(Cl)c3)O[C@H](CO)[C@@H]2O)nc2ccc(C(=O)O)cc21	–	–	–	–	–	–	–	–	–	–	–	–	Activity [12]: 55%; Activity [26]: 15%; Activity [13]: inactive; Activity [14]: Non-Toxic; Activity [15]: inactive; Activity [16]: 65%
COC(=O)c1ccc2ccc(CO[C@@H]3C=CO[C@H](CO)[C@@H]3O)nc2c1	> 2	> 2	> 2	> 2	> 2	> 2	inactive	> 2	> 2	–	Not Active	–	Activity [19]: inactive; Activity [27]: inactive; Activity [28]: inactive
COC(=O)c1ccc2nc(CO[C@@H]3C=CO[C@H](CO)[C@@H]3O)[nH]c2c1	> 2	> 2	> 2	> 2	> 2	> 2	inactive	> 2	–	inactive	Not Active	Not Active	Activity [19]: inactive
Cn1c(CO[C@@H]2C=CO[C@H](CO)[C@@H]2O)nc2cc(C(=O)O)ccc21	> 2	> 2	> 2	> 2	> 2	1.4	inactive	0.95	–	inactive	Not Active	Not Active	–
